Measurements published in ChEMBL document CHEMBL2385013, “7-Phenyl-imidazoquinolin-4(5H)-one derivatives as selective and orally available mPGES-1 inhibitors” (Bioorg Med Chem, 2013).
≈ marks a conversion by molar mass, not a printed value.

Columns and labels:
[1] = Solubility of the compound in FaSSIF; format: physicochemical
[2] = Permeability of the compound at pH 5 by PAMPA; format: ADME; settings: read-out: permeability
Summary of the method: (§1)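 Compound was incubated for 4 h between a donor compartment (System Solution, pH 5.0 or 7.4) and an acceptor sink buffer. The distribution was read by UV absorption, and effective permeability coefficients were calculated by a published method.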

[3] = Permeability of the compound at pH 7.4 by PAMPA; format: ADME; settings: read-out: permeability; summary of the method: as §1
[4] = Oral bioavailability in rat at 10 mg/kg; format: ADME, organism-based; settings: in vivo
Summary of the method: (§2)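 Fasted male rats (n = 3) were given 1 mg/kg iv in 5% glucose/0.1 M HCl = 9/1, or 10 mg/kg po as a suspension in 0.5% methyl cellulose. Jugular vein blood was drawn into heparinized syringes at iv pre-dose, 5, 15, 30 min, 1, 2, 4, 6 and 24 h, or at po 15 and 30 min, 1, 2, 4, 6 and 24 h. Plasma was analysed for parent compound. BA = (AUCpo/Dpo)/(AUCiv/Div) × 100.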

[5] = AUC in rat at 10 mg/kg, po; format: ADME, organism-based; parameters: dose 10 mg/kg, route oral; settings: plasma; summary of the method: as §2
[6] = Cmax in rat at 10 mg/kg, po; format: ADME, organism-based; parameters: dose 10 mg/kg, route oral; settings: in vivo; summary of the method: as §2
[7] = AUC in rat at 1 mg/kg, iv; format: ADME, organism-based; parameters: dose 1 mg/kg, route intravenous; settings: plasma; summary of the method: as §2
[8] = Volume of distribution at steady state in rat at 1 mg/kg, iv; format: ADME, organism-based; parameters: dose 1 mg/kg, route intravenous; settings: in vivo, read-out: Vdss; summary of the method: as §2

| solubility [1] | Papp [2] | Papp [3] | bioavailability [4] | AUC [5] | Cmax [6] | AUC [7] | Vd [8] | Structure (SMILES) |
| --- | --- | --- | --- | --- | --- | --- | --- | --- |
| 0.9 µg/mL (≈ 2.4 µM) | > 30 ×10⁻⁶ cm/s | 26 ×10⁻⁶ cm/s |  |  |  |  |  | O=c1[nH]c2cc(Br)ccc2c2[nH]c(-c3ccccc3Cl)nc12 |
| 1 µg/mL (≈ 2.57 µM) | 30 ×10⁻⁶ cm/s | > 30 ×10⁻⁶ cm/s | 19% | 1400 ng·h/mL | 472 ng/mL | 728 ng·h/mL | 1.4 L/kg | O=c1[nH]c2cc(-c3ccccc3)ccc2c2nc(-c3c(F)cccc3Cl)[nH]c12 |
| 0.5 µg/mL (≈ 1.18 µM) | 29 ×10⁻⁶ cm/s | > 30 ×10⁻⁶ cm/s |  |  |  |  |  | O=c1[nH]c2cc(-c3cccc(Cl)c3)ccc2c2nc(-c3c(F)cccc3Cl)[nH]c12 |
| 1 µg/mL (≈ 2.69 µM) | > 30 ×10⁻⁶ cm/s | > 30 ×10⁻⁶ cm/s |  |  |  |  |  | O=c1[nH]c2cc(-c3ccccc3)ccc2c2nc(-c3ccccc3Cl)[nH]c12 |
